{"source": "ChEMBL document CHEMBL2169822", "about": "“Discovery and optimization of 1,3,4-trisubstituted-pyrazolone derivatives as novel, potent, and nonsteroidal farnesoid X receptor (FXR) selective antagonists” (J Med Chem, 2012)", "key": {"[1]": {"biological_target": "T1, Glucocorticoid receptor (Homo sapiens) (UniProt P04150)", "T1 sequence (whole entry)": "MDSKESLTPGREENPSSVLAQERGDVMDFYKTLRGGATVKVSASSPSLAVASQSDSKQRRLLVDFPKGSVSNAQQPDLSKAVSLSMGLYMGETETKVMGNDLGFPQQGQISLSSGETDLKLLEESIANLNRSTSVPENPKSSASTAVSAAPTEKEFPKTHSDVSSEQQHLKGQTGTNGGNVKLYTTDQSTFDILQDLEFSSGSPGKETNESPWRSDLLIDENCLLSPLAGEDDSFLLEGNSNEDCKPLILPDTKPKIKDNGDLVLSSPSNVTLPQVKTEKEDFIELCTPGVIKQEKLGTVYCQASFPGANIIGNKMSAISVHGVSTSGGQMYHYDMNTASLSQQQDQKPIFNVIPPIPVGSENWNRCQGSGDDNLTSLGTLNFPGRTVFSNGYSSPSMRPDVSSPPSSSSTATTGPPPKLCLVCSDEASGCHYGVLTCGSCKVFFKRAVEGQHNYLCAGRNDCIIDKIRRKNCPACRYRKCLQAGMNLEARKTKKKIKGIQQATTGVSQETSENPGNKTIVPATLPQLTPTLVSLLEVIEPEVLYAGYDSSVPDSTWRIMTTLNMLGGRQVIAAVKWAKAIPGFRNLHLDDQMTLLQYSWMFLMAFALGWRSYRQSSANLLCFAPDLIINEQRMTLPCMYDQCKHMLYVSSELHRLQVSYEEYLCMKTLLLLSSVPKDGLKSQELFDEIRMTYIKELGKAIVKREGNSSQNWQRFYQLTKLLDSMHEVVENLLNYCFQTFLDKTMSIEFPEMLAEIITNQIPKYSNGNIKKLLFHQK", "experiment": "Agonist activity at recombinant glucocorticoid receptor LBD expressed in HEK293T cells co-expressing GAL4 DBD at 20 uM by transactivation assay", "assay_type": "functional, cell-based", "conditions": "HEK-293T", "procedure,_shortened": "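One-hybrid assay in HEK293T cells cotransfected with a Gal4 DBD–NR-LBD fusion (RXRα, LXRα, GR, PR, PPARδ or PPARγ) plus UAS-TK-Luc reporter. Compound was 20 μM, given alone or with agonist: 9cRA 0.1 μM (RXRα), TO901317 0.5 μM (LXRα), dexamethasone 50 nM (GR), progesterone 100 nM (PR), GW1516 10 μM (PPARδ), rosiglitazone 10 μM (PPARγ). Luciferase read-out; three independent experiments.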"}, "[2]": {"experiment": "(§1) Antagonist activity at FXRalpha/RXRalpha expressed in HEK293T cells co-expressing GAL4 DBD assessed as inhibition of CDCA-induced transactivation after 18 hrs by luciferase reporter gene assay", "assay_type": "functional, cell-based", "conditions": "Homo sapiens, HEK-293T", "procedure,_shortened": "(§2)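 FXR transactivation in HEK293T cells transiently transfected with pcDNA3.1-FXRα, pcDNA3.1-RXRα, pGL3-FXRE-Luc and pRL-SV40 Renilla vector. Medium was replaced 6 h after transfection with medium holding compound at varied concentrations, with or without 20 μM CDCA, for 18 h. Read-out was dual-luciferase. Three independent experiments.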"}, "[3]": {"system": "HEK-293T", "experiment": "as §1", "assay_type": "functional, cell-based", "conditions": "Homo sapiens", "procedure,_shortened": "as §2"}, "[4]": {"biological_target": "T2, Bile acid receptor (Homo sapiens) (UniProt Q96RI1)", "T2 sequence (whole entry)": "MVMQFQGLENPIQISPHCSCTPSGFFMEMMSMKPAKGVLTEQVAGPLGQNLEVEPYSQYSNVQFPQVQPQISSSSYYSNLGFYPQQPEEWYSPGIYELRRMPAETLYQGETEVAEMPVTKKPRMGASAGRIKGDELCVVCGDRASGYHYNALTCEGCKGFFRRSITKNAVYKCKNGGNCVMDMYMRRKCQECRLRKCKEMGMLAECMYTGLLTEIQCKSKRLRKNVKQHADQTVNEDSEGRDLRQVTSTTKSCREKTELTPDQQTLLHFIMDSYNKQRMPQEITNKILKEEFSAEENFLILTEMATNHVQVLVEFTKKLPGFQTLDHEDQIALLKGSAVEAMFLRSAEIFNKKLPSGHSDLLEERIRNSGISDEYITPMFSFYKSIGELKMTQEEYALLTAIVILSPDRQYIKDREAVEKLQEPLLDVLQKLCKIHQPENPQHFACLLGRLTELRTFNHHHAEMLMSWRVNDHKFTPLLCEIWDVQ", "experiment": "Antagonist activity at human FXR in human HepG2 cells assessed as inhibition of CDCA induced decrease of Cyp7A1 gene expression at 5 to 40 uM after 24 hrs by RT-PCR analysis", "assay_type": "functional, cell-based", "procedure,_shortened": "(§3)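 HepG2 cells in 6-well plates were treated with varied concentrations of compound, with or without 100 μM CDCA, for 24 h. Total RNA was taken with TRIzol and cDNA made by reverse transcription. Cyp7A1, SHP, BSEP and SREBP1c mRNA were measured by quantitative RT-PCR and normalized to β-actin. Three independent experiments.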"}, "[5]": {"system": "Mus musculus", "experiment": "Reduction of hepatic cholesterol level in cholesterol-fed C57BL/6 mouse at 100 mg/kg, po after 10 days", "assay_type": "functional", "design": "scale not given: the % may be the effect or the level left", "procedure,_shortened": "(§4)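 Male C57BL/6 mice, 8–12 weeks old, were randomized into five groups of nine. Control mice had ground chow; the other groups had chow with 2% cholesterol. Compound (50 or 100 mg/kg) or reference (100 mg/kg) was suspended in 0.5% CMC-Na and given by oral gavage; control and vehicle mice got 0.5% CMC-Na. Serum and hepatic triglyceride and total cholesterol were measured.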"}, "[6]": {"system": "Mus musculus", "experiment": "Reduction of total serum cholesterol level in cholesterol-fed C57BL/6 mouse at 50 to 100 mg/kg, po after 10 days", "assay_type": "functional", "design": "scale not given: the % may be the effect or the level left", "conditions": "dose mg/kg 50-100", "procedure,_shortened": "as §4"}, "[7]": {"system": "Mus musculus", "experiment": "Reduction of serum triglyceride level in cholesterol-fed C57BL/6 mouse administered orally after 10 days", "assay_type": "functional, organism-based", "procedure,_shortened": "as §4"}, "[8]": {"system": "Mus musculus", "experiment": "Reduction of serum triglyceride level in cholesterol-fed C57BL/6 mouse at 50 mg/kg, po after 10 days", "assay_type": "functional", "design": "scale not given: the % may be the effect or the level left", "procedure,_shortened": "as §4"}, "[9]": {"biological_target": "T2, Bile acid receptor (Homo sapiens)", "experiment": "Antagonist activity at human FXR in human HepG2 cells assessed as inhibition of CDCA induced SREBP1c gene expression at 5 to 40 uM after 24 hrs by RT-PCR analysis", "assay_type": "functional, cell-based", "procedure,_shortened": "as §3"}, "[10]": {"biological_target": "T2, Bile acid receptor (Homo sapiens)", "experiment": "Antagonist activity at human FXR in human HepG2 cells assessed as inhibition of CDCA induced BSEP gene expression at 5 to 40 uM after 24 hrs by RT-PCR analysis", "assay_type": "functional, cell-based", "procedure,_shortened": "as §3"}}, "note": "Activity calls are given as the source filed them. The rule behind the calls is not given here.", "data": [{"smiles": "COc1cc(/C=C2\\C(=O)N(c3cccc([N+](=O)[O-])c3)N=C2c2ccccc2)ccc1O", "values": [{"measurement": "Activity", "setting": "[1]", "result": "inactive"}, {"measurement": "IC50", "setting": "[2]", "result": 25.6, "unit": "µM"}, {"measurement": "inhibition", "setting": "[3]", "result": "Dose-dependent effect"}, {"measurement": "inhibition", "setting": "[4]", "result": "Active"}, {"measurement": "Activity", "setting": "[5]", "result": 47.5, "unit": "%"}, {"measurement": "Activity", "setting": "[6]", "result": 17.2, "unit": "%"}, {"measurement": "Activity", "setting": "[7]", "result": "Dose-dependent effect"}, {"measurement": "Activity", "setting": "[8]", "result": 48.4, "unit": "%"}, {"measurement": "inhibition", "setting": "[9]", "result": "Active"}, {"measurement": "inhibition", "setting": "[10]", "result": "Active"}]}]}
